The chains are these.
B1: tRNA (parent)
chain: GUUCCGUUGGCGUAAUGGUAACGCGUCUCCCUCCUAAGGAGAAGACUGCGGGUUCGAGUCCCGUACGGAACG

Variants at the floor of the assay were thinned out.

The variants in the data set derive from B1. The data set can be described thus: yeast fitness relative to wild type (ratio to wild type); higher = fitter; tRNA-Arg(CCU), competitive growth, 37 C, YPD. The essentials:
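Amplicons of the tRNA-Arg(CCU) gene were sequenced, 100-nucleotide paired-end, from the start population and from each end population of a pooled yeast competition. The competition, in six parallel replicates, lasted 24 hours in YPD at 37°C. Fitness relative to wild type was calculated from changes in genotype frequencies. Genotypes had to have ≥ 100 starting reads, and estimates < 0.5 were set to 0.5.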
Regarding C5U U16A C24U C66G, the yeast fitness was no more than 0.5.
The value for C5U G41C was 0.91; that for C5U U16C U59G was no more than 0.5; that for G6A A14U C61U was no more than 0.5.
Consider C5U C34A, for which the yeast fitness was found to be 0.631.
The value for G6A A20U G52C was no more than 0.5.
As for G6A C22G C24U U47A A70C, the yeast fitness is no more than 0.5.
The value for G6A A14U G52A G63C was no more than 0.5.
Consider C5U U28C C29U G63C A65U, for which the yeast fitness was no more than 0.5.
On to C5U C29A C31A U54A, for which the yeast fitness is no more than 0.5.
The value for C5U U19C C24A U28A was no more than 0.5; that for C5U G18C C22U G50A U54C was no more than 0.5.
Consider G6A A36C A37G G52A, for which the yeast fitness was no more than 0.5.
On to G6A C29A, for which the yeast fitness worked out at 0.647.
On to G6A C62U C66A, for which the yeast fitness amounted to 0.548.
The value for C5U C49A C60G was 0.754; that for C5U U19C C24A U28A C46G C62U A70U was no more than 0.5; that for C5U G38C C60U was no more than 0.5.
On to G6A C22G A57C C66A, for which the yeast fitness was no more than 0.5.
For the variant C5U G9A G10C G25A C33G G39A, the yeast fitness was no more than 0.5.
The value for G6A G10A U26A C27U C29A A65G G68C was no more than 0.5.
On to C5U G18C C49U U54G, for which the yeast fitness was no more than 0.5.
As to C5U G9A G39A G48A A57U, the yeast fitness is no more than 0.5.
For the variant C5U C34U C55G, the yeast fitness is no more than 0.5.
On to G6A A15C C27A A43G, for which the yeast fitness was found to be 0.592.
For C5U G25A C49U, the yeast fitness is 0.802.
On to C5U U19A C30A A42C U64C, for which the yeast fitness was no more than 0.5.
The value for G6A C24U C46U was 0.764.
The value for C5U C31A A45C was 0.681; that for C5U C33G G56C A69U was no more than 0.5; that for C5U C34A G50A U59G C62A was no more than 0.5.
The value for C5U U32C U35C C49G was no more than 0.5; that for C5U U8A G18C C29U A45C was 0.554.
As for G6A G9C C24U C30G C31A A43G A65C, the yeast fitness is no more than 0.5.
With C5U C46U G50C C61U the figure was no more than 0.5; with C5U U26G, 0.969.
With C5U U26A, the yeast fitness turned out to be 0.915.
The value for C5U U16C A40G A43G G63C A69G was no more than 0.5.
With C5U G6A A65U C66U A70G the figure was no more than 0.5.
The value for C5U G38C was 0.719.
For the variant G6A A21G C33G A57U C62U, the yeast fitness was no more than 0.5.
As for G6A C22A C29U, the yeast fitness is no more than 0.5.
The value for C5U U28A C34U G41A was no more than 0.5.
Consider G6A G17C C31A A36U, for which the yeast fitness was found to be 0.53.
Regarding C5U U28A A65U, the yeast fitness turned out to be 0.553.
On to G6A C62A, for which the yeast fitness amounted to 0.873.
The value for G6A C24U C29G C49A was 0.575; that for G6A C11A C49G was no more than 0.5; that for G6A G10C C29U C61A C62U A65U A69C was no more than 0.5.
With C5U C31A A40G the figure was 0.743.
In the case of C5U G10C C27G U28C G39C C46G A69U, the yeast fitness is no more than 0.5.
With G6A A37G the figure was 0.722; with C5U U16G C34A U53C C60U, no more than 0.5.
For G6A A15C U16C, the yeast fitness is no more than 0.5.
The value for G6A C33G C55G C61G was no more than 0.5; that for G6A C22G A45C G52C A57U A69C was no more than 0.5.
For G6A A20G A36G C49G C55U, the yeast fitness was no more than 0.5.
For G6A C22G, the yeast fitness was 0.702.
With C5U C31U C61G the figure was 0.549.
The value for G6A G9C A14C C27A C31U C34A A42C C46G was no more than 0.5.
With C5U C30G U64A, the yeast fitness worked out at 0.578.
The value for C5U C46A C55G C66U A69U was no more than 0.5.
With G6A A20G C30G U35A G50A A65C the figure was 0.517; with C5U U7C A40C C66U, no more than 0.5.
Consider G6A G10C C34U A40C, for which the yeast fitness is no more than 0.5.
On to C5U G17C C30A G50A C66G, for which the yeast fitness is no more than 0.5.
The value for G6A C31U U32C G67C was 0.593; that for G6A A45G A70U was 0.775.
For the variant G6A A15C A20U A57U, the yeast fitness was no more than 0.5.
The value for C5U U7A C62A was no more than 0.5; that for G6A A36U C66U was 0.536; that for C5U C24U G44C was 0.528.
The value for C5U U28C A45C was 0.672; that for C5U U16G A20C A21G C30U was no more than 0.5; that for C5U C31A U32C A37C G50C A69C was 0.731.
Take C5U U8A G18A A69C: the yeast fitness was no more than 0.5.
For G6A A21C U47A G56A, the yeast fitness was no more than 0.5.
The value for G6A C24G U35A C46U G51C C55U A65C was no more than 0.5.
With G6A C24U C49U C61G C66U A69U the figure was no more than 0.5.
With C5U C27G C46U the figure was 0.753; with C5U G44A U64G, 0.532; with C5U C33U A65G, 0.63.
As to G6A A36U A45U, the yeast fitness was no more than 0.5.
Turning to C5U G6A, the yeast fitness was 0.884.
With G6A C27U the figure was 0.785; with C5U C31G C49U C61G, no more than 0.5; with C5U U13G C33A A37C, 0.555.
With C5U U16G the figure was 0.809; with C5U U16C, 0.972.
On to G6A G18A C22U, for which the yeast fitness came out at 0.6.
With G6A A20U C62U A65G the figure was no more than 0.5; with G6A C11A A15G C49G G51C, no more than 0.5.
The value for C5U C24U A40G was 0.637; that for C5U C24U A40C was 0.634; that for G6A A21G C24G A37U was no more than 0.5.
For the variant C5U U32C C49U, the yeast fitness is 0.842.
With G6A G12A C22A, the yeast fitness turned out to be 0.603.
With G6A C30U A65C A69G A70U the figure was no more than 0.5; with C5U U28G C62U A65G, no more than 0.5.
With G6A C22U C31G the figure was no more than 0.5; with C5U G25A A45G G50C A69C, no more than 0.5.
Consider G6A C27U A45C U59C C62U, for which the yeast fitness was no more than 0.5.
On to C5U C27A A42U C49G, for which the yeast fitness stood at 0.763.
The value for C5U U13G C61U was 0.726.
In the case of G6A C29G G38C A40G A45C, the yeast fitness is no more than 0.5.
With G6A A14G C66A the figure was no more than 0.5.
The value for C5U G17A was 0.929.
With C5U G23C C55A the figure was 0.566; with C5U G12A C29U, 0.565.
On to G6A A45C, for which the yeast fitness was 0.738.
With C5U C29A G39C G63A U64C A69C the figure was no more than 0.5.
With C5U G12C U13A the figure was no more than 0.5.
As for G6A A14G U35C A36G A45U, the yeast fitness was no more than 0.5.
Regarding C5U C30A, the yeast fitness stood at 0.889.
With C5U G51C the figure was 0.691; with G6A C24A G38A G39C, no more than 0.5.
With G6A C11A A43G G58A A65C C66U the figure was no more than 0.5; with G6A G18C A37C C60G A65G, no more than 0.5.
The value for G6A C11A U26A G52A was no more than 0.5; that for C5U U26A C55G C61A was no more than 0.5.
Turning to G6A C11G A21G C27G C29U U35G, the yeast fitness is no more than 0.5.
The value for G6A A14C A37U was 0.689; that for C5U C27A C33G A45C G50C G58A was 0.514.
On to C5U U28A G41A C62U, for which the yeast fitness was no more than 0.5.
On to C5U C27U G58A C60G, for which the yeast fitness is no more than 0.5.
Consider C5U C31U G50A C55G, for which the yeast fitness was determined as 0.57.
Regarding G6A G18C C22G A65C, the yeast fitness was no more than 0.5.
With G6A A43G A65U the figure was 0.604.
On to C5U G9C C34U C60G, for which the yeast fitness was no more than 0.5.
In the case of C5U G10C C30G C34U A42C, the yeast fitness was no more than 0.5.
On to G6A G9C C11G C34U U59A A69C, for which the yeast fitness is no more than 0.5.
The value for G6A C24U C49A was no more than 0.5; that for G6A C49A G63A was no more than 0.5.
As to G6A C11A U19A, the yeast fitness was 0.53.
The value for C5U C34G C61U C66U was no more than 0.5.
Regarding G6A C34A A40U U59G, the yeast fitness was no more than 0.5.
The value for C5U C24U G41C A70C was no more than 0.5; that for G6A A20C U28A C31A C33U A37C G50A A65U was no more than 0.5; that for C5U U32A C66U was 0.578.
Take C5U C66G: the yeast fitness came out at 0.779.
In the case of C5U C66A, the yeast fitness worked out at 0.729.
For C5U G6C G39A A45U C46G, the yeast fitness came out at 0.626.
For the variant G6A C11G A21G C27G C29U U35G A70C, the yeast fitness is no more than 0.5.
The value for G6A C29U C31U C33G U35C was no more than 0.5.
As for C5U U13C U19A A21U C24A, the yeast fitness is 0.511.
For G6A C11A U53C, the yeast fitness is no more than 0.5.
The value for C5U G12A G48A was 1.18; that for C5U U47C was 0.96; that for C5U C61A was 0.612.
With C5U C24U A36G C46A U47C C55A G67A the figure was no more than 0.5.
The value for C5U G50C U54C was no more than 0.5; that for C5U U7C U26A was 0.677; that for C5U U13G C30U was 0.663.
As for G6A C60A, the yeast fitness worked out at 0.515.
For the variant G6A C29G U32C, the yeast fitness is 0.548.
The value for G6A C55U was 0.677; that for G6A C22G C33A A36C A43G C55G was no more than 0.5.
For the variant G6A A15C G39A A65G, the yeast fitness was no more than 0.5.
With G6A G17A U32C the figure was no more than 0.5.
The value for C5U C24U C33U G44C G68A was no more than 0.5; that for G6A A14G A42G was 0.549; that for G6A G12A A20G C22G U26A G48C A65U was no more than 0.5.
Regarding C5U U19G U53A, the yeast fitness is 0.529.
The value for C5U G17C C30A was 0.548; that for G6A C30G C55G was no more than 0.5.
With C5U C34A G38C A70C the figure was 0.608; with G6A C11A A36G C61U C66U, no more than 0.5.

For the origin of these results see the RNAGym collection of RNA variant scans (doi:10.1126/science.aae0568).
